Test results reported in ChEMBL document CHEMBL1156296, “Development of novel, highly potent inhibitors of V-RAF murine sarcoma viral oncogene homologue B1 (BRAF): increasing cellular potency through optimization of a distal heteroaromatic group” (J Med Chem, 2010).

How the values were obtained:
[1] = target: T1, Serine/threonine-protein kinase B-raf (Homo sapiens, UniProt P15056, V600E); assay: Inhibition of human BRAF V600E mutant expressed in baculovirus system
How it was run: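 Isolated purified V600E BRAF kinase with a 45 min incubation. Enzyme inhibition measured and IC50 derived. Run in triplicate, with one compound measured once.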

[2] = Growth inhibition of human WM266.4 cells expressing BRAF V600E mutant after 5 days by SRB assay; type: functional; conditions: WM 266-4, 120 h
[3] = target: T1, Serine/threonine-protein kinase B-raf; assay: Inhibition of BRAF V600E mutant ERK phosphorylation in human WM266.4 cells; type: cell-based
How it was run: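 WM266.4 melanoma cells, which carry mutant V600E BRAF, exposed to inhibitor for 6 h. ERK phosphorylation (pERK) measured and IC50 derived. Run in triplicate, with a few compounds measured once.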

T1 sequence (P15056 2-766 V600E limits assumed): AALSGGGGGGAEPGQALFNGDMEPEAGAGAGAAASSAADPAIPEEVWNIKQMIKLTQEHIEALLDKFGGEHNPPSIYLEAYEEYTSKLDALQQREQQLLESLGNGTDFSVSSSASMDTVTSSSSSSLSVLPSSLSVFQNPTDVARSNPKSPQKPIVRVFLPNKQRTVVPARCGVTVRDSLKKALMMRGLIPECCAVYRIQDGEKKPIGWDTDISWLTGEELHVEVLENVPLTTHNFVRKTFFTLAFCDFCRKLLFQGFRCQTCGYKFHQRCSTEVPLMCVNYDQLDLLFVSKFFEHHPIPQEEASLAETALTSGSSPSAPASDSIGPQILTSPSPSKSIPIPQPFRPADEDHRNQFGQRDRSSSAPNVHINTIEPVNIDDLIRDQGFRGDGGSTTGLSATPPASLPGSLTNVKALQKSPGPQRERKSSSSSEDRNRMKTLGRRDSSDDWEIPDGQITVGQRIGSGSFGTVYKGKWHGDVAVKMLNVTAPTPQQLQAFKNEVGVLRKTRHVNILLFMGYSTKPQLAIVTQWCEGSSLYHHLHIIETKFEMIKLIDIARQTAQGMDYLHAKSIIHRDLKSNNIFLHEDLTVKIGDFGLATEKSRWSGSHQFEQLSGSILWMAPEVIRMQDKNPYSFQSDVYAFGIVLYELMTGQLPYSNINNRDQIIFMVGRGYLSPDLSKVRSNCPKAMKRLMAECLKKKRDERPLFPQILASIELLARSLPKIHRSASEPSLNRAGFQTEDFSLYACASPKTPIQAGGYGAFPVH

Cn1c(=O)[nH]c2nccc(Oc3ccc(NC(=O)Nc4cc(C(C)(C)C)nn4-c4cccnc4)cc3)c21
IC50 [1]: 390 nM
GI50 [2]: 590 nM
IC50 [3]: 830 nM

CC(C)(C)c1csc(NC(=O)Nc2ccc(Oc3ccnc4[nH]c(=O)[nH]c34)cc2)n1
IC50 [1]: 7800 nM
GI50 [2]: 10400 nM

O=C(Nc1ccc(Oc2ccnc3[nH]c(=O)[nH]c23)cc1)Nc1nnc(C2CCCO2)s1 (stereo not drawn)
IC50 [1]: 170 nM
GI50 [2]: 48900 nM
IC50 [3]: 58000 nM

CC(C)(C)c1cc(NC(=O)Nc2ccc(Oc3ccnc4[nH]c(=O)[nH]c34)c3ccccc23)n(-c2ccc(F)cc2)n1
IC50 [1]: 240 nM
GI50 [2]: 20 nM
IC50 [3]: 203 nM

CC(C)(C)c1cc(NC(=O)Nc2ccc(Sc3ccnc4[nH]c(=O)[nH]c34)cc2)n(-c2ccccc2)n1
IC50 [1]: 215 nM
GI50 [2]: 12 nM
IC50 [3]: 70 nM

Cc1ccc(-n2nc(C(C)(C)C)cc2NC(=O)Nc2ccc(Sc3ccnc4[nH]c(=O)[nH]c34)cc2)cc1
IC50 [1]: 2200 nM
GI50 [2]: 259 nM
IC50 [3]: 234 nM

Cc1ccc(-n2nc(C(C)(C)C)cc2NC(=O)Nc2ccc(Oc3ccnc4[nH]c(=O)[nH]c34)c3ccccc23)cc1
IC50 [1]: 670 nM
GI50 [2]: 31 nM
IC50 [3]: 14 nM

Cn1c(=O)[nH]c2nccc(Oc3ccc(NC(=O)Nc4cc(C(C)(C)C)nn4-c4ccc(F)cc4)c4ccccc34)c21
IC50 [1]: 313 nM
GI50 [2]: 47 nM
IC50 [3]: 35 nM

Cn1c(=O)[nH]c2c(Oc3ccc(NC(=O)Nc4cc(C(C)(C)C)nn4-c4ccccc4)c4ccccc34)ccnc21
IC50 [1]: 6900 nM
GI50 [2]: 167 nM
IC50 [3]: 27 nM

Cc1ccc(-n2nc(C(C)(C)C)cc2NC(=O)Nc2ccc(Oc3ccnc4c3[nH]c(=O)n4C)c3ccccc23)cc1
IC50 [1]: 6300 nM
GI50 [2]: 1090 nM
IC50 [3]: 70 nM

Cn1nc(C(C)(C)C)cc1NC(=O)Nc1ccc(Oc2ccnc3c2[nH]c(=O)n3C)c2ccccc12
IC50 [1]: 197 nM
GI50 [2]: 470 nM
IC50 [3]: 470 nM

Cc1ccc(-n2nc(C(C)(C)C)cc2NC(=O)Nc2ccc(Oc3ccnc4c3n(C)c(=O)n4C)cc2)cc1
IC50 [1]: 1800 nM
GI50 [2]: 210 nM
IC50 [3]: 190 nM

Cn1nc(C(C)(C)C)cc1NC(=O)Nc1ccc(Oc2ccnc3[nH]c(=O)[nH]c23)c2ccccc12
IC50 [1]: 11 nM
GI50 [2]: 670 nM
IC50 [3]: 2300 nM

CSc1cc(Oc2ccnc3[nH]c(=O)[nH]c23)ccc1NC(=O)Nc1cc(C(C)(C)C)nn1-c1ccc(C)cc1
IC50 [1]: 76 nM
GI50 [2]: 16 nM
IC50 [3]: 56 nM

Cn1nc(C(C)(C)C)cc1NC(=O)Nc1ccc(Oc2ccnc3c2[nH]c(=O)n3C)cc1
IC50 [1]: 258 nM
GI50 [2]: 1920 nM
IC50 [3]: 2900 nM

Cn1c(=O)[nH]c2c(Oc3ccc(NC(=O)Nc4cc(C(C)(C)C)nn4-c4ccccc4)cc3)ccnc21
IC50 [1]: 880 nM
GI50 [2]: 61 nM
IC50 [3]: 130 nM

Cc1ccc(-n2nc(C(F)(F)F)cc2NC(=O)Nc2ccc(Oc3ccnc4[nH]c(=O)n(C)c34)cc2)cc1
IC50 [1]: 176 nM
GI50 [2]: 1890 nM
IC50 [3]: 3200 nM

Cn1c(=O)[nH]c2nccc(Oc3ccc(NC(=O)Nc4cc(C5CC5)nn4-c4ccccc4)cc3)c21
IC50 [1]: 143 nM
GI50 [2]: 3700 nM
IC50 [3]: 18200 nM

Cn1c(=O)[nH]c2nccc(Oc3ccc(NC(=O)Nc4cc(C(C)(C)C)nn4-c4ccccc4)cc3)c21
IC50 [1]: 215 nM
GI50 [2]: 145 nM
IC50 [3]: 164 nM

Cn1nc(C(C)(C)C)cc1NC(=O)Nc1ccc(Oc2ccnc3[nH]c(=O)n(C)c23)cc1
IC50 [1]: 84 nM
GI50 [2]: 4200 nM
IC50 [3]: 14100 nM

Cn1c(=O)[nH]c2nccc(Oc3ccc(NC(=O)Nc4cc(C(C)(C)C)nn4-c4ccc(F)cc4)cc3)c21
IC50 [1]: 135 nM
GI50 [2]: 497 nM
IC50 [3]: 1360 nM

CC(C)(C)c1cc(NC(=O)Nc2ccc(Oc3ccnc4[nH]c(=O)[nH]c34)c3ccccc23)n(-c2ccccc2)n1
IC50 [1]: 510 nM
GI50 [2]: 34 nM
IC50 [3]: 35 nM

Cn1nc(C(C)(C)C)cc1NC(=O)Nc1ccc(Oc2ccnc3[nH]c(=O)n(C)c23)c2ccccc12
IC50 [1]: 99 nM
GI50 [2]: 161 nM
IC50 [3]: 383 nM
